Experimental data published in PMC8941156 (Heliyon, 2022).

How the values were obtained:
[1] = Single dose oral pharmacokinetic study of rubraxanthone in mice; assay type: in vivo; conditions: mouse, plasma, 700 mg/kg
Summary of the method: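 Mice (7–8 weeks, 20 ± 5 g) were given a fresh suspension in virgin coconut oil orally. Under isoflurane, mandibular-vein blood was taken from six mice per time point over 0–24 h into lithium heparin, and plasma was stored at −80 °C. Plasma was extracted by acetonitrile precipitation with α-mangostin internal standard and read by UHPLC-DAD (0.128–5 µg/mL calibration). Non-compartmental analysis used trapezoidal AUC and Ke from log-linear regression of the last four points (3–5.5 h), reported as mean ± SD.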

[2] = Stability of rubraxanthone in mice plasma; assay type: in vitro ADME; conditions: for freeze–thaw stability, % diff: mice plasma, three freeze–thaw rounds
Summary of the method: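 Blank mouse plasma was spiked at medium and high QC levels, extracted by acetonitrile precipitation with α-mangostin internal standard, and quantified by UHPLC-DAD at 243 nm. For freeze–thaw, four replicate samples per level went through three cycles. Post-preparative and plasma stability came from eight replicates per level. Results are given as % difference.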

CL/F [1]: 18.7 mL/min/kg
Tmax [1]: 1.5 ± 0.99 h
half-life [1]: 6.72 ± 1.29 h
k el [1]: 2.78e-05 s⁻¹
freeze–thaw stability, % diff ([2]; HC sample (3.750 μg/mL)): 5.9%
freeze–thaw stability, % diff ([2]; MC sample (2.067 μg/mL)): 0.49%
post-preparative and plasma stability ([2]; plasma kept at ambient temperature for 24 h before or after extraction vs plasma kept at -20 °C, MC and HC samples): stable
SMILES: COc1c(O)cc2oc3cc(O)cc(O)c3c(=O)c2c1C/C=C(\C)CCC=C(C)C [rubraxanthone, 1,3,6,trihydroxy-8-geranyl-7-methoxy xanthone]
